In assay [1] the test system is Staphylococcus aureus. As to the kind of experiment: Synergistic antibacterial activity against methicillin resistant Staphylococcus aureus ATCC BAA-1556 assessed as fractional inhibitory concentration index incubated for 24 hrs in presence of tobramycin by checkerboard assay. Type of assay: functional. Put shortly:
(§1)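 Checkerboard assay. Inoculum from an LB overnight culture at 0.5 McFarland, diluted 1/150 in MH media. […] Incubated 37 °C for 24 h. FICI = MIC combination/MIC alone summed over both agents. Triplicate.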

In assay [2] the test system is Pseudomonas aeruginosa. The assay can be described thus: Synergistic antibacterial activity against Pseudomonas aeruginosa ATCC […] fractional inhibitory concentration incubated for 24 hrs in presence of polymyxin B by checkerboard assay. Type of assay: functional.
Assay [3] concerns Staphylococcus aureus. The assay can be described thus: Synergistic antibacterial activity against methicillin resistant Staphylococcus aureus ATCC BAA-1556 incubated for 24 hrs in presence of levofloxacin by checkerboard assay. The class given is functional. In a few lines: as §1
Assay [4] has as its system Staphylococcus aureus. As to the kind of experiment: Synergistic antibacterial activity against methicillin resistant Staphylococcus aureus ATCC BAA-1556 fractional inhibitory concentration incubated for 24 hrs in presence of levofloxacin by checkerboard assay. Type of assay: functional. In a few lines: as §1
In assay [5] the test system is Klebsiella pneumoniae. As to the kind of experiment: Synergistic antibacterial activity against Klebsiella pneumoniae ATCC BAA-1705 fractional inhibitory concentration incubated for 24 hrs in presence of meropenem by checkerboard assay. The class given is functional. In a few lines: (§2)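 Checkerboard assay in MH broth. Inoculum from an LB overnight culture set to 0.5 McFarland and diluted 1/150. […] Each agent was also titrated alone. Incubation 24 h at 37 °C. FIC = combination MIC/individual MIC; FICI = sum of the FICs. Triplicate.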

The subject of assay [6] is Cell membrane. As to the kind of experiment: Membrano-lytic activity against Escherichia coli assessed as change in morphology at 4 times MIC after 1 hr by SEM analysis. Type of assay: subcellular. Put shortly: (§3)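 E. coli ATCC BAA-2452 from overnight culture, suspended at 10^7 CFU/mL in 10 mM PBS pH 7.4. […] Fixed in 4% glutaraldehyde in cacodylate buffer pH 7.4 for 3 h at 4 °C, ethanol-dehydrated, HMDS-dried, Au/Pd-coated, then imaged by FE-SEM.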

The subject of assay [7] is Pseudomonas aeruginosa. As to the kind of experiment: Synergistic antibacterial activity against Pseudomonas aeruginosa ATCC […] fractional inhibitory concentration index incubated for 24 hrs in presence of polymyxin B by checkerboard assay. Type of assay: functional.
Assay [8] relates to Staphylococcus aureus. The assay can be described thus: Induction of resistance development in Staphylococcus aureus ATCC 29213 assessed as increase in MIC by microtiter plate reader assay. Type of assay: functional, organism-based. In a few lines:
(§4)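 Serial passage resistance assay with 2-fold microdilution MICs in 96-well plates. Each passage takes the well with the highest concentration still permitting growth, adjusts it to 0.5 McFarland, and dilutes it to a final 5 × 10^5 CFU/mL for the next passage. Eighteen passages; MIC recorded at each. Triplicate.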

For assay [9], the system named is Staphylococcus aureus. As to the kind of experiment: Bactericidal activity against methicillin resistant Staphylococcus aureus assessed as reduction in bacterial cells by time kill assay. Type of assay: functional, organism-based. To be noted: TDE = time-dependent effect. Put shortly:
(§5)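 Time-kill in Müller–Hinton media. […] Aliquots taken at 0–24 h, serially diluted and plated on MH agar. CFU counted after 24 h at 37 °C. Two independent experiments in triplicate.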

Assay [10] is described as follows: Membrano-lytic effect in bacterial inner membrane mimic DOPC/DOPG (7:3) large unilamellar vesicles assessed as calcein leakage at 50 ug/ml measured after 90 mins by multimode microplate reader assay. Type of assay: cell membranes. To be noted: dose 50.0 µg/ml. In a few lines:
(§6)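 Calcein (70 mM) loaded into extruded 100 nm LUVs: DOPC:DOPG 7:3 (w/w) as the bacterial mimic, DOPC/cholesterol 10:1 (w/w) as the mammalian mimic. Free dye removed by gel filtration. Liposomes at 40 μM final lipid in PBS mixed 1:1 with peptide (5–50 μg/mL). Fluorescence (ex 490/em 520 nm) read every 10 min for 100 min; Triton X-100 defines 100% release. Triplicate.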

In assay [11] the test system is Staphylococcus aureus. The assay can be described thus: Induction of resistance development in methicillin resistant Staphylococcus aureus ATCC BAA-1556 assessed as increase in MIC by microtiter plate reader assay. Type of assay: functional, organism-based. Put shortly: as §4
Assay [12] concerns Cell membrane. As to the kind of experiment: Membrano-lytic activity against Escherichia coli assessed as membrane atrophy at 4 times MIC after 1 hr by SEM analysis. Type of assay: subcellular. In a few lines: as §3
Assay [13] relates to Staphylococcus aureus. As to the kind of experiment: Bactericidal activity against methicillin resistant Staphylococcus aureus assessed as reduction in bacterial cells at MIC after […] by time kill assay. The class given is functional. Further details: scale not given: the % may be the effect or the level left.
The test system of assay [14] is Staphylococcus aureus. As to the kind of experiment: Bactericidal activity against methicillin resistant Staphylococcus aureus assessed as reduction in bacterial cells at 4 times MIC after 2 hrs by time kill assay. The class given is functional. The arrangement: scale not given: the % may be the effect or the level left. Put shortly: as §5
Assay [15] has as its system Escherichia coli. As to the kind of experiment: Induction of resistance development in Escherichia coli ATCC 25922 assessed as increase in MIC by microtiter plate reader assay. The class given is functional, organism-based.
For assay [16], the system named is Escherichia coli. As to the kind of experiment: Synergistic antibacterial activity against Escherichia coli ATCC 25922 assessed as fractional inhibitory concentration incubated for 24 hrs in presence of tobramycin by checkerboard assay. The class given is functional. In a few lines:
as §2

A short description of assay [17]: Membrano-lytic effect in bacterial inner membrane mimic DOPC/DOPG (7:3) large unilamellar vesicles assessed as calcein leakage measured upto 100 mins by multimode microplate reader assay. The class given is cell membranes. To be noted: dose 5-50 µg/ml. In a few lines: as §6
Assay [18] deals with Klebsiella pneumoniae. The assay can be described thus: Antibacterial activity against carbapenem resistant Klebsiella pneumoniae ATCC BAA 1705 after 24 hrs by microbroth dilution method. The class given is functional. For orientation: Dilution methods test growth across graded concentrations, often in twofold steps.
The subject of assay [19] is Cell membrane. The assay can be described thus: Membrano-lytic activity against methicillin resistant Staphylococcus aureus assessed as change in morphology at 4 times MIC after 1 hr by SEM analysis. The class given is subcellular.
Assay [20] concerns Pseudomonas aeruginosa. As to the kind of experiment: Synergistic antibacterial activity against Pseudomonas aeruginosa ATCC […] incubated for 24 hrs in presence of tobramycin by checkerboard assay. Type of assay: functional.
In assay [21] the test system is Staphylococcus aureus. The assay can be described thus: Synergistic antibacterial activity against methicillin resistant Staphylococcus aureus ATCC BAA-1556 assessed as fractional inhibitory concentration incubated for 24 hrs in presence of tobramycin by checkerboard assay. Type of assay: functional. In a few lines:
as §1

Assay [22] relates to Klebsiella pneumoniae. The assay can be described thus: Antibacterial activity against Klebsiella pneumoniae ATCC 700603 after 24 hrs by microbroth dilution method. Type of assay: functional.
The test system of assay [23] is Cell membrane. As to the kind of experiment: Membrano-lytic activity against methicillin resistant Staphylococcus aureus assessed as loss of membrane fluidity at 4 times MIC after 1 hr by SEM analysis. The class given is subcellular.
For assay [24], the system named is Pseudomonas aeruginosa. As to the kind of experiment: Synergistic antibacterial activity against Pseudomonas aeruginosa ATCC […] incubated for 24 hrs in presence of polymyxin B by checkerboard assay. The class given is functional. Put shortly: as §1
Assay [25] can be described thus: Therapeutic index, ratio of cytotoxicity against human HEKa to MIC for methicillin resistant Staphylococcus aureus.
For assay [26], the system named is Staphylococcus aureus. The assay can be described thus: Synergistic antibacterial activity against methicillin resistant Staphylococcus aureus ATCC BAA-1556 fractional inhibitory concentration incubated for 24 hrs in presence of Ciprofloxacin by checkerboard assay. Type of assay: functional. Put shortly:
as §1

In assay [27] the test system is Escherichia coli. The assay can be described thus: Synergistic antibacterial activity against Escherichia coli ATCC 25922 fractional inhibitory concentration incubated for 24 hrs in presence of Ciprofloxacin by checkerboard assay. The class given is functional. In a few lines:
as §2

The test system of assay [28] is Escherichia coli. The assay can be described thus: Synergistic antibacterial activity against Escherichia coli ATCC 25922 fractional inhibitory concentration incubated for 24 hrs in presence of metronidazole by checkerboard assay. Type of assay: functional. Put shortly: as §2
For assay [29], the system named is Staphylococcus aureus. As to the kind of experiment: Synergistic antibacterial activity against methicillin resistant Staphylococcus aureus ATCC BAA-1556 fractional inhibitory concentration incubated for 24 hrs in presence of polymyxin B by checkerboard assay. Type of assay: functional. In a few lines: as §1
For assay [30], the system named is Escherichia coli. The assay can be described thus: Synergistic antibacterial activity against Escherichia coli ATCC 25922 fractional inhibitory concentration incubated for 24 hrs in presence of meropenem by checkerboard assay. The class given is functional. Put shortly:
as §1

In assay [31] the test system is Escherichia coli. The assay can be described thus: Synergistic antibacterial activity against Escherichia coli ATCC 25922 incubated for 24 hrs in presence of meropenem by checkerboard assay. Type of assay: functional. Put shortly: as §2
For assay [32], the system named is Escherichia coli. The assay can be described thus: Synergistic antibacterial activity against Escherichia coli ATCC 25922 fractional inhibitory concentration index incubated for 24 hrs in presence of meropenem by checkerboard assay. The class given is functional. In a few lines: as §1

Structures are written as SMILES. Active and inactive are the calls of the source. Peptide text beside a SMILES is read from it.

For orientation: MIC means the smallest concentration in the dilution series that meets the test's criterion for growth inhibition. Regarding `N=C(N)NCCC[C@@H]1NC(=O)[C@H](CCCNC(=N)N)NC(=O)[C@H](CCCNC(=N)N)NC(=O)[C@H](Cc2c[nH]c3ccccc23)NC(=O)[C@H](Cc2c[nH]c3ccccc23)NC(=O)[C@H](Cc2c[nH]c3ccccc23)NC(=O)[C@H](Cc2c[nH]c3ccccc23)NC(=O)[C@H](CCCNC(=N)N)NC(=O)[C@H](CCCNC(=N)N)NC1=O`, the “fractional inhibitory concentration index (FICI)” value stood at 0.5 in the assay on Staphylococcus aureus [1] and 0.375 in the assay on Pseudomonas aeruginosa [7]. For the same molecule, the FIC with Pseudomonas aeruginosa [2] was found to be 0.125; in the assay with Staphylococcus aureus [4], 0.25; in the assay on Klebsiella pneumoniae [5] it was 0.25; with Escherichia coli [16], 0.25; in the assay on Staphylococcus aureus [21] it was 0.25. The minimum inhibitory concentration (MIC) with Staphylococcus aureus [3] is 1 µg/mL; in the assay with Klebsiella pneumoniae [18], greater than 64 µg/mL; with Pseudomonas aeruginosa [20], 0.125 µg/mL; in the assay with Klebsiella pneumoniae [22] it was greater than 64 µg/mL; in the assay with Pseudomonas aeruginosa [24], 0.125 µg/mL. The outcome in the assay on Cell membrane [6], in the assay on Cell membrane [12], with Cell membrane [19] and in the assay with Cell membrane [23] was Active. Also, the result with Staphylococcus aureus [8], with Staphylococcus aureus [11] and with Escherichia coli [15] was inactive. Besides, the Activity entry with Staphylococcus aureus [9] is “Tde”; in assay [10], 100%; in the assay with Staphylococcus aureus [13], 100%; in the assay on Staphylococcus aureus [14] it was 100%; in assay [17], “Dose-Dependent Effect”. The TI in assay [25] is 63.

`N=C(N)NCCC[C@@H]1NC(=O)[C@H](CCCNC(=N)N)NC(=O)[C@H](CCCNC(=N)N)NC(=O)[C@H](CCCNC(=N)N)NC(=O)[C@H](Cc2c[nH]c3ccccc23)NC(=O)[C@H](Cc2c[nH]c3ccccc23)NC(=O)[C@H](Cc2c[nH]c3ccccc23)NC(=O)[C@H](Cc2c[nH]c3ccccc23)NC(=O)[C@H](CCCNC(=N)N)NC(=O)[C@H](CCCNC(=N)N)NC1=O` (cyclo(RRRRRRWWWW)): the FIC in the assay with Staphylococcus aureus [26] came to 0.25; in the assay with Escherichia coli [27], 0.125; in the assay with Escherichia coli [28], 0.125; in the assay on Staphylococcus aureus [29] it was 0.063; in the assay on Escherichia coli [30] it was 0.125. Also, the MIC in the assay on Escherichia coli [31] worked out at 0.125 µg/mL. In addition, the “fractional inhibitory concentration index (FICI)” value in the assay on Escherichia coli [32] came to 0.375.
